Consider one compound from ChEMBL document CHEMBL1126796, “2-(Alkylamino)nicotinic acid and analogs. Potent angiotensin II antagonists” (J Med Chem, 1993).

Data set [1] is described as follows: Bioavailability after oral dose of […]. The conditions noted are these: eutheria, in vivo. It counts as ADME, organism-based.
Data set [2] is described as follows: Tmax value after oral dose of 3.87 mg/kg. Further details: dose 3.87 mg/kg, route oral. In kind it is ADME, organism-based. The conditions noted are these: in vivo. The procedure, abridged:
(§1)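 Male Sprague-Dawley-derived rats. Compound was given in normal saline at 1 mL/kg, either as a slow iv bolus into the jugular vein or orally by gavage. Plasma underwent liquid-liquid extraction and reverse-phase HPLC. Terminal elimination half-life and time of observed peak concentration were taken from the profiles.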

Data set [3] in a line: Bioavailability after oral dose of 10 mg/kg. In kind it is ADME, organism-based. The conditions noted are these: eutheria, in vivo. The essentials: (§2)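 Male Sprague-Dawley-derived rats were dosed with compound in normal saline (1 mL/kg), by gavage or as a slow IV bolus into the jugular vein. Heparinized tail-vein blood was taken at 0.25-24 h, extracted liquid-liquid and assayed by reverse-phase HPLC. Cmax is the observed peak concentration and AUC is mean (SEM). F compares oral with IV AUC, corrected for dose and assuming dose proportionality.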

The nature of data set [4]: Cmax value after oral dose of […]. It counts as ADME, organism-based. The conditions noted are these: in vivo.
Data set [5] can be described thus: Area under curve after oral dose of […]. It counts as ADME, organism-based. Conditions: in vivo.
For data set [6], the system named is Rattus norvegicus. Nature of the data set: % decrease in blood pressure after 4 hours at a dose of 10 mg/kg in male rats by using Renal artery hypertensive model. In kind it is functional. The procedure, abridged:
(§3)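 Male Sprague-Dawley rats (300-350 g) were made hypertensive by renal artery ligation and used on day 6 or 7 after ligation. Arterial pressure was measured from an indwelling femoral artery catheter, with blood pressure and heart rate recorded on line. Read-out is % decrease in blood pressure at 4 h, ±SEM, with number of rats.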

Data set [7] is described as follows: Volume of distribution of central compartment (dose+ plasma concentration at time zero) after intravenous dose of 3.87 mg/kg. It counts as ADME, organism-based. Further details: dose 3.87 mg/kg, route intravenous. Conditions: read-out: VI. The essentials:
(§4)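 Jugular-vein slow iv bolus (normal saline, 1 mL/kg) in male Sprague-Dawley-derived rats. Plasma was sampled via the tail vein at 0.1–24 h and measured by reverse-phase HPLC after liquid-liquid extraction. Central volume was taken as dose divided by plasma concentration at time zero. Terminal-phase volume was derived from clearance and the plasma elimination rate constant.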

The target in data set [8] is T1, Type-1 angiotensin II receptor A (Rattus norvegicus, UniProt P25095).
T1 sequence (P25095 whole entry): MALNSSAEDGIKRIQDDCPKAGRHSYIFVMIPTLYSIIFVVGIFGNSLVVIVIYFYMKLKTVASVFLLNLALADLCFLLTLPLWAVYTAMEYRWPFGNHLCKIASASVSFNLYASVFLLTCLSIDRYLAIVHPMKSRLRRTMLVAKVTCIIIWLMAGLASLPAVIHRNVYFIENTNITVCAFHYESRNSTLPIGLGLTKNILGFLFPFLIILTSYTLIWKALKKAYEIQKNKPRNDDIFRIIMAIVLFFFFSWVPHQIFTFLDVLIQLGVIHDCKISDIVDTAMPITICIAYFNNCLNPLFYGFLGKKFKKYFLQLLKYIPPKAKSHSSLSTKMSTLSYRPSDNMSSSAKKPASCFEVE
Nature of the data set: Binding affinity against angiotensin II receptor from rat liver. The essentials: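 Rat liver membranes were incubated with [125I]-saralasin to measure angiotensin II type 1 receptor binding. Nonspecific binding was defined with 1 µM angiotensin.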

Data set [9] in a line: Bioavailability after oral dose of 3.87 mg/kg. It counts as ADME, organism-based. The conditions noted are these: eutheria, in vivo. The essentials:
as §2

The nature of data set [10]: Tmax value after oral dose of […]. In kind it is ADME, organism-based. Conditions: in vivo.
Data set [11] can be described thus: Cmax value after oral dose of 3.87 mg/kg. It counts as ADME, organism-based. Further details: dose 3.87 mg/kg, route oral. Conditions: in vivo. The procedure, abridged: as §2
Data set [12] concerns Rattus norvegicus. Description: % decrease in blood pressure after 4 hours in male rats at a dose of 1 mg/kg by using Renal artery hypertensive model. In kind it is functional. The essentials: as §3
Data set [13] in a line: Plasma clearance after intravenous dose of 3.87 mg/kg. It counts as ADME, organism-based. The arrangement: dose 3.87 mg/kg, route intravenous. The conditions noted are these: read-out: Clp. The procedure, abridged: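 Male Sprague-Dawley-derived rats received a slow iv bolus into the jugular vein of the compound in normal saline (1 mL/kg). Tail-vein heparinized blood was drawn from 0.1 to 24 h and assayed by reverse-phase HPLC after liquid-liquid extraction. Total plasma clearance was calculated as dose divided by AUC and reported as mean (SEM).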

Data set [14] in a line: Half-life period of compound after intravenous dose of 3.87 mg/kg. In kind it is ADME, organism-based. Further details: dose 3.87 mg/kg, route intravenous. The conditions noted are these: in vivo. The essentials: as §1
Data set [15] can be described thus: Volume of distribution of the terminal phase (CLp+ plasma elimination rate constant) after intravenous dose of 3.87 mg/kg. Conditions: read-out: Vbeta. The arrangement: dose 3.87 mg/kg, route intravenous. In kind it is ADME, organism-based. The procedure, abridged:
as §4

Data set [16] can be described thus: Cmax value after oral dose of 10 mg/kg. In kind it is ADME, organism-based. Further details: dose 10 mg/kg, route oral. The conditions noted are these: in vivo. The essentials: as §2
Data set [17] can be described thus: Area under curve after oral dose of 3.87 mg/kg. It counts as ADME, organism-based. Further details: dose 3.87 mg/kg, route oral. Conditions: in vivo. The procedure, abridged: as §2
A short description of data set [18]: Area under curve after oral dose of 10 mg/kg. Conditions: in vivo. Further details: dose 10 mg/kg, route oral. In kind it is ADME, organism-based. The essentials: as §2
The subject of data set [19] is Rattus norvegicus. Description: % decrease in blood pressure after 4 hours in male rats at a dose of 3 mg/kg by using Renal artery hypertensive model. It counts as functional. The essentials:
as §3

The nature of data set [20]: Tmax value after oral dose of 10 mg/kg. It counts as ADME, organism-based. The arrangement: dose 10 mg/kg, route oral. The conditions noted are these: in vivo. The procedure, abridged: as §1

The term bioavailability denotes the share of a dose that reaches the circulation, judged against a reference dose that is usually intravenous. The Tmax is the time from dosing to the highest level. The Cmax is the maximum level reached in the sampled fluid or tissue. One may read the Ki as a measure of affinity in units of concentration, obtained from inhibition or displacement. Usually half-life stands for the time needed for the level to fall by half in the phase considered. A lower half-life goes with rapid decline. With `CCCCN(Cc1ccc(-c2ccccc2-c2nn[nH]n2)cc1)c1ncncc1C(=O)O.Cl`, the figures for the bioavailability in data set [1], in data set [3] and in data set [9] were 4.8%, 4.8% and 10.3%, respectively. The results for the Tmax in data set [2], in [10] and in [20] were 1.3 h, 1.1 h and 0.9 h, respectively. The Cmax turned out to be 1470 ng/mL in data set [4], 510 ng/mL in data set [11] and 840 ng/mL in data set [16]. The figures for the AUC in data set [5], in data set [17] and in [18] were 6.65 µg/h/mL, 2.38 µg/h/mL and 2.83 µg/h/mL, respectively. The results for the “Decrease in blood pressure” value in the data set on Rattus norvegicus [6], in the data set with Rattus norvegicus [12] and with Rattus norvegicus [19] were 41%, 10% and 18%, respectively. Further, the Vd in data set [7] was determined as 0.08 L/kg; in [15], 0.42 L/kg. Further, the affinity in data set [8], expressed as Ki, was 1.77 nM. For the same compound, the clearance in [13] is 0.85 mL/min. This compound had a half-life in [14] of 1.5 h.
